Source: PubChem BioAssay
This is a sample that favours compounds with a hit; in the whole collection about 3.8% have one here.
KCNQ1 act – potentiates or activates the human KCNQ1 potassium channel | 0.35% of 310,000 active | B-score at 10 µM | CHO-K1 KCNQ1, thallium flux FluxOR fluorescence; active compounds read high;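 active = fluorescence ratio B-score, a plate-corrected score, at least three library SD, with initial intensity B-score within 5 SD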
Target sequence (P51787 whole entry, looked up): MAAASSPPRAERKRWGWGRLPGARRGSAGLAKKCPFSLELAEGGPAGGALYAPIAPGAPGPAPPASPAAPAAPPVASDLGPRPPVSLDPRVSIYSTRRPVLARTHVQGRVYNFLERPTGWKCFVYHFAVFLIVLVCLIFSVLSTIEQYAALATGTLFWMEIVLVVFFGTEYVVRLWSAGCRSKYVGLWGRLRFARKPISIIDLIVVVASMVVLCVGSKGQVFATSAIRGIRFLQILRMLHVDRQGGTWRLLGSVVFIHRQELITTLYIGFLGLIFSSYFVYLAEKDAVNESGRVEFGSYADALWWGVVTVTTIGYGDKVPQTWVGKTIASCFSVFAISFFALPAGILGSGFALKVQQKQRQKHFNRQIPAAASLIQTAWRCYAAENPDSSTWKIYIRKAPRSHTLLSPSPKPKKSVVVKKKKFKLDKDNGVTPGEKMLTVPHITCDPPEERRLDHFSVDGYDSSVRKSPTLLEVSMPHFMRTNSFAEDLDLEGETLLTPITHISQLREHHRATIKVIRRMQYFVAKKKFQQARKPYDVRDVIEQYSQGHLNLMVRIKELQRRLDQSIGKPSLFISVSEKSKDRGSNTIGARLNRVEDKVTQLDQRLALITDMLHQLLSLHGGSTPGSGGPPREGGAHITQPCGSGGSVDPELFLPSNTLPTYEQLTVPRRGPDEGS
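Material: CHO-K1 cells stably expressing KCNQ1. Medium: assay buffer for compound exposure, DMSO matched across wells. Reagent: K+/Tl+ depolarizing stimulus. Compound dosing: single-concentration screen. Times: 37 °C overnight plating, 90-min dark dye load, 20-min compound pretreatment. Technique: FluxOR Tl+ flux fluorescence.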
KCNK3 inh – human KCNK3 channel inhibition, primary screen; O14649; CHO-KCNK3 thallium flux, FluxOR fluorescence; active compounds read low; B-score at 10 µM; 0.84% of 340,000 active;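 active = B-score under library mean minus 4 SD, starting fluorescence ratio at most library mean plus 5 SD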;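 also: more negative B-score means stronger inhibition of thallium flux through KCNK3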
KCNK9 inh – human KCNK9 channel inhibition. 1.2% of 310,000 active. HEK293 KCNK9, FluxOR thallium flux fluorescence; active compounds read low. Q9NPC2. B-score at 10 µM;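 active = ratio B-score over 3 SD below the library mean, with starting fluorescence within 5 SD of its mean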;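 also: negative B-score means less thallium flux so channel inhibition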
KCNQ1 inh – blocks the human KCNQ1 potassium channel; P51787; 1.3% of 310,000 active; B-score at 10 µM; AID 2642; CHO-K1 KCNQ1, FluxOR thallium flux fluorescence; active compounds read high;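 active = compounds whose thallium flux B-score, printed positive for inhibition, exceeds three library SD while starting fluorescence stays within three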;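 also: channel opened by potassium depolarization with thallium stimulus after 20 min compound exposure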
Kir21 inh – Kir2.1 (mouse) channel inhibition; B-score at 10 µM; AID 1672; HEK293-Kir2.1, FluxOR thallium flux fluorescence; active compounds read low; 0.85% of 310,000 active;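 active = fluorescence ratio B-score at or below minus 3 SD of library scores, with starting-brightness B-score within 2 SD, cut at about -4.2 in these data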;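 also: channel flux triggered by added potassium and thallium sulfate stimulus; B-score of peak minus minimum fluorescence over baseline after thallium stimulus; more negative B-score means stronger Kir2.1 block with less thallium influx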
hERG protect – compounds protecting human hERG from proarrhythmic drug block; Q12809; CHO-hERG, FluxOR thallium flux, dofetilide IC70 present; activation (rescue from dofetilide block), less the hit threshold, % at 10 µM; 0.51% of 310,000 active;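 active = activation above the mean of controls blocked by dofetilide plus 5 SD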;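 also: thallium influx through hERG after potassium depolarization seen as dye fluorescence rise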
KCNK3 inh conf – human KCNK3 channel inhibition, confirmation assay; ratio percent of control, % at 10 µM; CHO-KCNK3 thallium flux, FluxOR fluorescence; 0% buffer, 100% carvedilol maximal block; 99% of 2,400 active; shares compounds with KCNK3 inh;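 active = ratio percent of control, averaged over triplicates, above buffer control mean plus 5 SD, cut at about 64% in these data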;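 also: ratio is the fluorescence rise from min to max over baseline after thallium stimulus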
KCNK3 uninduced – KCNK3 inhibitor counter-screen hit in non-induced cells; shares compounds with KCNK3 inh; 40% of 2,400 active; thallium flux ratio (lower = more inhibition) at 10 µM; non-induced KCNK3 parental cells, FluxOR thallium flux; active compounds read low;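 active = thallium flux ratio, averaged over three wells, more than 5 SD below the buffer control mean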;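 also: host cells are CHO cells without KCNK3 induction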
Hits are given with their value; . = inactive; / = no result shown.

SMILES	KCNQ1 act	KCNK3 inh	KCNK9 inh	KCNQ1 inh	Kir21 inh	hERG protect	KCNK3 inh conf	KCNK3 uninduced
CC(OC(=O)C1CC1)C(=O)Nc1cc(C(F)(F)F)ccc1Cl (stereo not drawn)	.	-9.92	.	.	.	.	77.0	0.152
Cc1cccc(C(=O)N[C@@H](C)C(=O)N2CCN(c3ncccn3)CC2)c1	/	.	/	/	/	/	/	/
COc1ccc(CCNC(=O)CSc2cn(Cc3cccc(C)c3)c3ccccc23)cc1OC	.	-9.15	.	.	.	.	104.7	.
COc1ccc(N(CC(=O)NC2CCCC2)C(=O)Cn2nnc(-c3ccc(F)cc3)n2)cc1	.	.	.	.	.	.	/	/
Cc1sc2nc(SCc3nc(-c4cccs4)no3)n(-c3ccccc3)c(=O)c2c1C	.	-12.5	-7.66	.	.	.	108.7	.
Cc1cccc(N2CCN(C(=O)c3ccc4ccccc4c3)CC2C)c1 (stereo not drawn)	/	.	/	/	/	/	/	/
Cc1cc(C(=O)OCC(=O)Nc2nc(-c3ccccc3)cs2)c(C)o1	.	.	.	.	.	.	/	/
O=C(c1cc2nc(-c3ccc(F)cc3)cc(C(F)(F)F)n2n1)N1CCCCC1c1cccnc1 (stereo not drawn)	.	-10.9	.	.	.	.	120.7	0.142
COc1ccccc1OCCSc1nc2ccccc2n1CCC(=O)O	.	.	.	.	.	.	/	/
COc1ccccc1CNC(=O)CNC(=O)N1CC(=O)Nc2ccccc21	.	.	.	.	.	.	/	/
Cc1ccccc1OCc1nc(-c2ccc(Br)o2)no1	.	-11.9	.	.	.	.	97.7	.
CCc1ccc(C2CC(=O)N3CN(c4ccccc4)CSC3=C2C#N)cc1 (stereo not drawn)	.	.	.	.	.	.	/	/
CCN(CC)CC(=O)Nc1ccccc1SCC(=O)Nc1ccsc1C(=O)OC	.	-9.9	.	.	.	.	98	.
Cc1cc2c(=O)n(Cc3ccco3)c(SCC(=O)c3ccc(Cl)s3)nc2s1	.	-9.71	-6.71	.	.	.	107.7	.
C=CC[C@H](CC(=O)OC(C)(C)C)C(=O)OC[C@@H]1CCCN1C(=O)[C@@H](CC=C)CC(=O)NCCO	/	.	/	/	/	/	/	/
CN(C)c1ccc(S(=O)(=O)NCC(=O)NCCC2=CCCCC2)cc1[N+](=O)[O-]	/	.	/	/	/	/	/	/
Cc1c(C(=O)N2CCN(c3ccccc3)CC2)sc2ncnc(N3CCN(c4ccccn4)CC3)c12	.	.	.	.	.	.	/	/
C=CCn1c(SCC(=O)N2CC(=O)Nc3ccccc32)nc2scc(-c3cccs3)c2c1=O	.	-13	-7.43	.	.	.	109.7	.
COc1cc(Cl)c(C)cc1NC(=O)CSc1ccccc1	.	-9.39	.	.	.	.	113.0	.
COc1ccc(CNC(=O)c2cccnc2)cc1	.	.	.	.	.	.	/	/
O=C(Nc1ccc(Cl)cn1)c1ccc(Br)c(S(=O)(=O)N2CCCCC2)c1	.	.	-7.4	.	.	.	102	.
Cc1ccc2c(CN(C)Cc3ccc(Cl)cc3Cl)cc(=O)oc2c1	.	.	.	.	.	.	/	/
O=C(/C=C\Nc1ccccc1Br)c1ccc2c(c1)OCO2	.	-12	.	.	.	.	118	.
O=C(O)/C=C/C(=O)Nc1ccc(OC(F)(F)F)cc1	.	.	.	.	.	.	/	/
CC1CCN(c2ccc3nnc(CCC(=O)Nc4cccc(F)c4)n3n2)CC1	.	.	.	.	.	.	/	/
SMILES	KCNQ1 act	KCNK3 inh	KCNK9 inh	KCNQ1 inh	Kir21 inh	hERG protect	KCNK3 inh conf	KCNK3 uninduced
COc1ccc(/C=C2\SC(=S)NC2=O)cc1OS(=O)(=O)c1ccc(NC(C)=O)cc1	.	-10	.	13	.	.	124	.
O=C(COc1ncnc2ccccc12)Nc1ccc(S(=O)(=O)N2CCOCC2)cc1	.	.	.	.	.	.	/	/
COc1cccc(CCNC(=O)CCc2nnc(-c3cc(C)oc3C)o2)c1	.	.	.	.	.	.	/	/
O=[N+]([O-])c1c(C(Cl)Cl)nn(-c2ccccc2)c1N1CCCC1	.	.	.	.	.	.	/	/
CCCCN(C(=O)c1ccc(S(=O)(=O)N2CCCCC2)cc1)C1CCS(=O)(=O)C1 (stereo not drawn)	.	.	.	.	.	.	/	/
COc1ccc(OC)c(-c2csc(NC(=O)c3ccc4c(c3)OCO4)n2)c1	.	-9.3	.	.	.	.	92	.
COc1ccc(NC(=S)N2CCN(C/C=C/c3ccccc3)CC2)c(OC)c1	.	.	.	.	.	.	/	/
O=C(Nc1ccc2nc(-c3cccs3)[nH]c2c1)c1ccco1	.	-10.2	.	.	.	.	81.3	.
N#C/C(=C\c1ccc(O)cc1)c1nc2ccccc2o1	.	-11.1	.	.	.	.	130.0	0.123
CN1CCN(C2Cc3cc(F)ccc3Sc3ccc(Cl)cc32)CC1 (stereo not drawn)	.	-10.1	.	.	.	.	113.7	.
CC(C)(C)OC(=O)C[C@H]1C/C=C\C[C@H](CC(=O)N(CCO)Cc2ccccc2)C(=O)N2CCC[C@H]2COC1=O	/	.	/	/	/	/	/	/
Cc1ccc(/C=C/c2nnc(-c3cccs3)o2)cc1	.	-8.8	.	.	.	.	84	.
COc1ccc(NC2c3ccccc3C(=O)N2c2cccnc2)cc1Cl (stereo not drawn)	.	-10.3	.	.	.	.	117.0	.
Cc1cc(SCC(=O)N/N=C/c2ccc(O)cc2O)nc2ccccc12	.	-11.5	.	.	.	.	147.0	0.101
Cc1ccccc1OCC(O)Cn1c2ccccc2c2ccccc21 (stereo not drawn)	.	-9.69	-6.68	.	.	.	131.3	0.13
CC(=O)C1=NN(c2ccc(Cl)cc2)C(c2ccc3c(c2)OCO3)N(C(C)=O)N1C (stereo not drawn)	.	-8.8	.	.	.	.	95	0.15
O=C(c1cccs1)c1cn(CC(=O)N2CCc3ccccc3C2)c2ccccc12	.	-10.6	.	.	.	.	80.3	.
CCCCN(C(=O)c1ccncc1)c1c(N)n(CCC)c(=O)[nH]c1=O	/	.	/	/	/	/	/	/
O=C(OCC(O)C(O)C(O)C(SCc1ccccc1)SCc1ccccc1)c1ccccc1 (stereo not drawn)	/	.	/	/	/	/	/	/
